Results as given in ChEMBL document CHEMBL4257442, “An insight into tetrahydro-β-carboline-tetrazole hybrids: synthesis and bioevaluation as potent antileishmanial agents” (Medchemcomm, 2017).
pIC50: −log10 of the molar value.

What was measured:
[1] = Selectivity index, ratio of CC50 for mouse J774A.1 cells to IC50 for Leishmania donovani MHOM/IN/80/Dd8 amastigote forms infected in mouse J774A.1 cells; assay type: toxicity, cell-based; conditions: read-out: Ratio CC50/IC50
Procedure, shortened: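 SI was calculated as the cytotoxicity CC50 in J-774A.1 cells divided by the anti-amastigote IC50. The amastigote assay used murine macrophages expressing a firefly luciferase reporter, infected with intracellular L. donovani. Each IC50 and CC50 is the average of three independent assays.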

[2] = Cytotoxicity against mouse J774A.1 cells after 2 hrs by MTT assay; assay type: cell-based, J774.A1
Procedure, shortened: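 Mouse macrophage J-774A.1 cells obtained from NCCS, Pune, were used for the in vitro cytotoxicity assay. CC50 is the average of three independent assays, expressed as average ± standard error.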

Leishmania donovani [3] = test: Antileishmanial activity against Leishmania donovani MHOM/IN/80/Dd8 promastigotes harboring luciferase reporter gene after 72 hrs by Steady-Glo luminescence assay; assay type: functional, organism-based; conditions: MHOM/IN/80/Dd8, 72 h
Procedure, shortened: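 Extracellular promastigotes of the L. donovani WHO reference strain MHOM/IN/80/Dd8. IC50 is the concentration giving 50% inhibition of parasite growth. Values are the average of three independent assays, given as average ± standard error.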

Leishmania donovani [4] = test: Antileishmanial activity against Leishmania donovani MHOM/IN/80/Dd8 amastigotes harboring luciferase reporter gene infected in mouse J774A.1 cells after 72 hrs by Steady-Glo luminescence assay; assay type: functional, organism-based; conditions: MHOM/IN/80/Dd8, J774.A1, 72 h
Procedure, shortened: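 Intracellular L. donovani amastigotes in murine macrophages, with firefly luciferase reporter expression. IC50 is the concentration giving 50% inhibition of parasite growth. Values are the average of three independent assays, given as average ± standard error.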

Leishmania donovani [5] = test: (§1) Antileishmanial activity against Leishmania donovani MHOM/IN/80/Dd8 amastigotes infected in golden hamsters assessed as inhibition of splenic parasite burden at 30 mg/kg, po for 5 consecutive days initiated after 2 days of biopsy and measured on day 7 post last dose by Giemsa staining-based assay relative to control; assay type: functional; conditions: MHOM/IN/80/Dd8, po
Leishmania donovani [6] = test: as §1, with “at 50” for “at 30”, “mg/kg, ip” for “mg/kg, po”, “day 28” for “day 7”; assay type: functional; conditions: MHOM/IN/80/Dd8, ip
Procedure, shortened: (§2)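 Golden hamster model infected with L. donovani. Treatment was 50 mg kg–1 given intraperitoneally for 5 consecutive days. Read-out was % inhibition of splenic parasite burden.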

Leishmania donovani [7] = test: as §1, with “at 50” for “at 30”, “mg/kg, ip” for “mg/kg, po”; assay type: functional; conditions: MHOM/IN/80/Dd8, ip; procedure, shortened: as §2
[8] = Apparent oral clearance in golden Syrian hamster at 50 mg/kg measured up to 24 hrs by LC-MS/MS analysis; assay type: ADME, organism-based, Mesocricetus auratus; conditions: in vivo
Procedure, shortened: (§3)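 Single oral 50 mg kg–1 dose given to golden Syrian hamsters (n = 5). Compound quantified in serum over time up to 24 h by validated LC-MS/MS with electrospray ionization. Parameters came from non-compartmental analysis of the mean serum concentration–time profile and are reported as mean ± SEM of five animals.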

[9] = MRT in golden Syrian hamster at 50 mg/kg, po measured up to 24 hrs by LC-MS/MS analysis; assay type: ADME, organism-based, Mesocricetus auratus; conditions: in vivo; procedure, shortened: as §3
Leishmania donovani [10] = test: as §1, with “100” for “30”; assay type: functional; conditions: MHOM/IN/80/Dd8, po
[11] = AUClast in golden Syrian hamster at 50 mg/kg, po measured up to 24 hrs by LC-MS/MS analysis; assay type: ADME, organism-based, Mesocricetus auratus; parameters: time < 24 hr, dose 50 mg/kg, route oral; conditions: in vivo; procedure, shortened: as §3
[12] = Apparent oral volume of distribution in golden Syrian hamster at 50 mg/kg measured up to 24 hrs by LC-MS/MS analysis; assay type: ADME, organism-based, Mesocricetus auratus; conditions: in vivo; procedure, shortened: as §3
Leishmania donovani [13] = test: as §1, with “100” for “30”, “28” for “7”; assay type: functional; conditions: MHOM/IN/80/Dd8, po
[14] = Tmax in golden Syrian hamster at 50 mg/kg, po measured up to 24 hrs by LC-MS/MS analysis; assay type: ADME, organism-based, Mesocricetus auratus; conditions: in vivo; procedure, shortened: as §3
[15] = Cmax in golden Syrian hamster at 50 mg/kg, po measured up to 24 hrs by LC-MS/MS analysis; assay type: ADME, organism-based, Mesocricetus auratus; parameters: dose 50 mg/kg, route oral; conditions: in vivo; procedure, shortened: as §3

Row | Compound | selectivity ratio [1] | CC50 at 2 h [2] [µM] | pIC50 (Leishmania donovani [3]) | pIC50 (Leishmania donovani [4]) | other results
1 | CC(C)(C)n1nnnc1C(c1ccc(Cl)cc1)N1CCc2c([nH]c3ccccc23)C1 (configuration not stated) | 2 | 37 | 5.46 | 4.85 | 
2 | O=[N+]([O-])c1ccc(C(c2nnnn2C2CCCCC2)N2CCc3c([nH]c4ccccc34)C2)cc1 (configuration not stated) |  |  | 4.51 | ≤ 4.30 | 
3 | CCCCCCCCCCCCCCCCOP(=O)([O-])OCC[N+](C)(C)C [MILTEFOSINE] | 1.48 | 12.4 |  |  | inhibition in vivo at 30 mg/kg (Leishmania donovani [5]): 98.1%
4 | Fc1ccc(C(c2nnnn2C2CCCCC2)N2CCc3c([nH]c4ccccc34)C2)cc1 (configuration not stated) |  |  | 4.84 | ≤ 4.60 | 
5 | COc1ccc(C(c2nnnn2C2CCCCC2)N2CCc3c([nH]c4ccccc34)C2)cc1 (configuration not stated) |  |  | 4.69 | ≤ 4.30 | 
6 | COc1ccc(C(c2nnnn2C2CCCCC2)N2CCc3c([nH]c4ccccc34)C2)cc1OC (configuration not stated) | 13 | 41.9 | 5.92 | 5.48 | 
7 | Clc1ccccc1C(c1nnnn1C1CCCCC1)N1CCc2c([nH]c3ccccc23)C1 (configuration not stated) |  |  | ≤ 4.00 | ≤ 4.30 | 
8 | CC(C)(C)n1nnnc1C(c1cccc([N+](=O)[O-])c1)N1CCc2c([nH]c3ccccc23)C1 (configuration not stated) | 39 | 150 | 5.31 | 5.41 | inhibition in vivo at 50 mg/kg (Leishmania donovani [6]): 2.92%; inhibition in vivo at 50 mg/kg (Leishmania donovani [7]): 4.83%
9 | CC(C)c1ccc(C(c2nnnn2C(C)(C)C)N2CCc3c([nH]c4ccccc34)C2)cc1 (configuration not stated) | 7 | 130 | 5.45 | 4.75 | 
10 | CC(C)(C)n1nnnc1C(c1ccccc1)N1CCc2c([nH]c3ccccc23)C1 (configuration not stated) | 27 | 146 | 5.39 | 5.27 | inhibition in vivo at 50 mg/kg (Leishmania donovani [6]): 3.79%; inhibition in vivo at 50 mg/kg (Leishmania donovani [7]): 4.05%
11 | COc1cc(C(c2nnnn2C2CCCCC2)N2CCc3c([nH]c4ccccc34)C2)cc(OC)c1OC (configuration not stated) | 23 | 36 | 5.55 | 5.80 | CL/F [8]: 720 mL/min/kg; MRT [9]: 10.2 h; inhibition in vivo at 100 mg/kg (Leishmania donovani [10]): 50.9%; inhibition in vivo at 50 mg/kg (Leishmania donovani [6]): 88.9%; inhibition in vivo at 50 mg/kg (Leishmania donovani [7]): 75%; AUC(0-t) at 24 h [11]: 844 ng·h/mL; Vd/F [12]: 652 L/kg; inhibition in vivo at 100 mg/kg (Leishmania donovani [13]): 77.5%; Tmax [14]: 1.6 to 8 h; Cmax [15]: 76.2 to 83.5 ng/mL
12 | Clc1ccc(C(c2nnnn2C2CCCCC2)N2CCc3c([nH]c4ccccc34)C2)cc1 (configuration not stated) | 17 | 35.5 | 5.54 | 5.68 | 
13 | COc1ccc(C(c2nnnn2C(C)(C)C)N2CCc3c([nH]c4ccccc34)C2)cc1 (configuration not stated) | 10 | 42 | 5.94 | 5.36 | 
14 | N#Cc1ccc(C(c2nnnn2C2CCCCC2)N2CCc3c([nH]c4ccccc34)C2)cc1 (configuration not stated) |  |  | ≤ 4.00 | ≤ 4.30 | 
15 | COc1cc(C(c2nnnn2C(C)(C)C)N2CCc3c([nH]c4ccccc34)C2)cc(OC)c1OC (configuration not stated) |  |  | 4.63 | ≤ 4.30 | 
16 | CC(C)(C)n1nnnc1C(c1ccc(F)cc1)N1CCc2c([nH]c3ccccc23)C1 (configuration not stated) | 3 | 48.8 | 5.57 | 4.76 | 
17 | CC(C)(C)n1nnnc1C(c1ccc(Br)cc1)N1CCc2c([nH]c3ccccc23)C1 (configuration not stated) | 38 | 144 | 5.80 | 5.42 | inhibition in vivo at 50 mg/kg (Leishmania donovani [6]): 53.1%; inhibition in vivo at 50 mg/kg (Leishmania donovani [7]): 33.7%
18 | CC(C)(C)n1nnnc1C(c1ccc(C#N)cc1)N1CCc2c([nH]c3ccccc23)C1 (configuration not stated) | 9 | 150 | 5.55 | 4.79 | 
19 | Brc1ccc(C(c2nnnn2C2CCCCC2)N2CCc3c([nH]c4ccccc34)C2)cc1 (configuration not stated) |  |  | 4.78 | ≤ 4.30 | 
20 | CC(C)(C)n1nnnc1C(c1ccc([N+](=O)[O-])cc1)N1CCc2c([nH]c3ccccc23)C1 (configuration not stated) | 37 | 140 | 6.23 | 5.42 | inhibition in vivo at 50 mg/kg (Leishmania donovani [6]): 19.6%; inhibition in vivo at 50 mg/kg (Leishmania donovani [7]): 20.4%
21 | COc1ccc(C(c2nnnn2C(C)(C)C)N2CCc3c([nH]c4ccccc34)C2)cc1OC (configuration not stated) | 8 | 138 | 5.24 | 4.80 | 
